Experimental data as given in ChEMBL document CHEMBL5724801, “EUbOPEN Chemogenomics Library - Multiplex” (2024).
Several values for one entry are separate records, joined by “and”; a condition that tells them apart may be missing. Equal values may be shown once.

Test system: HEK-293T
Experiment: Multiplex assay against HEK293T
Type: toxicity, cell-based
Conditions: human
In short: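 With compound added, live cells were imaged on a CQ1 microscope at 37°C and 5% CO2; staining with Hoechst33342, BioTracker Green Microtubule Cytoskeleton Dye, MitoTracker Red and Annexin V Alexa Fluor 680 had been done at seeding. The CellPathfinder machine-learning gating scheme split cells into Hoechst high-intensity objects or normal cells, normal cells into healthy, pyknosed or fragmented nuclei, and pyknosed cells into mitotic or apoptotic. The tubulin, mitochondrial-mass and membrane-permeability phenotypes are per cents of healthy-nucleus cells.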

[1] = 12 h, 1 µM, compound concentration 1 uM
[2] = 12 h, 10 µM, compound concentration 10 uM
[3] = 24 h, 1 µM, compound concentration 1 uM
[4] = 24 h, 10 µM, compound concentration 10 uM
[5] = 48 h, 1 µM, compound concentration 1 uM
[6] = 48 h, 10 µM, compound concentration 10 uM

In the case of Cc1ccc(OCC(O)C(C)NC(C)C)c2c1CCC2.Cl (stereo unspecified), the “Population Apoptotic (%)” value [1] is reported as 34% and 45%, the “Population Fragmented Nuclei (%)” value [1] is reported as 6% and 5% and the “Population Healthy Nuclei (%)” value [1] is reported as 81% and 84%. For the same compound, the “Population Hoechst High Intensity Objects (%)” value [1] was 5%, the “Population Membrane Permeable-Phenotype (%)” value [1] was 0% and the “Population Mitochondria Different-Phenotype (%)” value [1] was 54% and 65%. For the same compound, the “Population Mitotic Cells (%)” value [1] was 65% and 54%, the “Population Normal (%)” value [1] was 94% and the “Population Pyknosed Nuclei (%)” value [1] was 12% and 10%. For the same compound, the “Population Tubulin-Different-Phenotype (%)” value [1] was 40% and 22%, the “Total Cell Count” value [1] was 409 and 360 and the “Population Apoptotic (%)” value [2] was 43%. The “Population Fragmented Nuclei (%)” value [2] was 7% and 9%, the “Population Healthy Nuclei (%)” value [2] was 67% and 76% and the “Population Membrane Permeable-Phenotype (%)” value [2] was 0%. The “Population Mitochondria Different-Phenotype (%)” value [2] was 66% and 79%, the “Population Mitotic Cells (%)” value [2] was 56% and the “Population Normal (%)” value [2] was 96% and 81%. For the same compound, the “Population Pyknosed Nuclei (%)” value [2] was 25% and 14%, the “Population Tubulin-Different-Phenotype (%)” value [2] was 61% and 59% and the “Total Cell Count” value [2] was 247 and 323. For the same compound, the “Population Apoptotic (%)” value [3] was 35% and 28%, the “Population Fragmented Nuclei (%)” value [3] was 6% and 7% and the “Population Healthy Nuclei (%)” value [3] was 80% and 83%. The “Population Hoechst High Intensity Objects (%)” value [3] was 3% and 4%, the “Population Membrane Permeable-Phenotype (%)” value [3] was 0% and the “Population Mitochondria Different-Phenotype (%)” value [3] was 38% and 45%. For the same compound, the “Population Mitotic Cells (%)” value [3] was 64% and 71%, the “Population Normal (%)” value [3] was 96% and 95% and the “Population Pyknosed Nuclei (%)” value [3] was 12% and 9%. For the same compound, the “Population Tubulin-Different-Phenotype (%)” value [3] was 25% and 17%, the “Total Cell Count” value [3] was 548 and 444 and the “Population Apoptotic (%)” value [4] was 46% and 50%. For the same compound, the “Population Fragmented Nuclei (%)” value [4] was 11% and 9%, the “Population Healthy Nuclei (%)” value [4] was 71% and 78% and the “Population Hoechst High Intensity Objects (%)” value [4] was 5% and 11%. For the same compound, the “Population Membrane Permeable-Phenotype (%)” value [4] was 1% and 0%, the “Population Mitochondria Different-Phenotype (%)” value [4] was 53% and 60% and the “Population Mitotic Cells (%)” value [4] was 53% and 50%. The “Population Normal (%)” value [4] was 94% and 88%, the “Population Pyknosed Nuclei (%)” value [4] was 17% and 11% and the “Population Tubulin-Different-Phenotype (%)” value [4] was 47%. The “Total Cell Count” value [4] was 334 and 399, the “Population Apoptotic (%)” value [5] was 24% and 26% and the “Population Fragmented Nuclei (%)” value [5] was 12% and 11%. For the same compound, the “Population Healthy Nuclei (%)” value [5] was 79% and 81%, the “Population Hoechst High Intensity Objects (%)” value [5] was 3% and 1% and the “Population Membrane Permeable-Phenotype (%)” value [5] was 0%. The “Population Mitochondria Different-Phenotype (%)” value [5] was 28% and 27%, the “Population Mitotic Cells (%)” value [5] was 75% and 73% and the “Population Normal (%)” value [5] was 96% and 98%. For the same compound, the “Population Pyknosed Nuclei (%)” value [5] was 8% and 7%, the “Population Tubulin-Different-Phenotype (%)” value [5] was 14% and the “Total Cell Count” value [5] was 804 and 660. The “Population Apoptotic (%)” value [6] was 40% and 34%, the “Population Fragmented Nuclei (%)” value [6] was 10% and 11% and the “Population Healthy Nuclei (%)” value [6] was 74% and 80%. For the same compound, the “Population Hoechst High Intensity Objects (%)” value [6] was 5%, the “Population Membrane Permeable-Phenotype (%)” value [6] was 0% and 1% and the “Population Mitochondria Different-Phenotype (%)” value [6] was 48% and 39%. The “Population Mitotic Cells (%)” value [6] was 59% and 66%, the “Population Normal (%)” value [6] was 94% and the “Population Pyknosed Nuclei (%)” value [6] was 14% and 8%. For the same compound, the “Population Tubulin-Different-Phenotype (%)” value [6] was 43% and 41% and the “Total Cell Count” value [6] was 435 and 611.
In the case of CCn1c(-c2ccncc2)cc2c1CCNC2=O, the “Population Apoptotic (%)” value [1] is reported as 15.09% and 7.09%, the “Population Fragmented Nuclei (%)” value [1] is reported as 1.92% and 1.82% and the “Population Hoechst High Intensity Objects (%)” value [1] is reported as 0.95% and 0%. For the same compound, the “Population Membrane Permeable-Phenotype (%)” value [1] was 2.72% and 0%, the “Population Mitochondria Different-Phenotype (%)” value [1] was 35.37% and 23.81% and the “Population Mitotic Cells (%)” value [1] was 84.91% and 92.91%. For the same compound, the “Population Normal (%)” value [1] was 99.05% and 100%, the “Population Pyknosed Nuclei (%)” value [1] was 50.96% and 85.45% and the “Population Tubulin-Different-Phenotype (%)” value [1] was 7.48% and 14.29%. For the same compound, the “Total Cell Count” value [1] was 315 and 165, the “Population Apoptotic (%)” value [2] was 15.05% and 13.74% and the “Population Fragmented Nuclei (%)” value [2] was 0.77% and 4.17%. For the same compound, the “Population Hoechst High Intensity Objects (%)” value [2] was 0%, the “Population Membrane Permeable-Phenotype (%)” value [2] was 0% and 14.29% and the “Population Mitochondria Different-Phenotype (%)” value [2] was 31.51% and 14.29%. The “Population Mitotic Cells (%)” value [2] was 84.95% and 86.26%, the “Population Normal (%)” value [2] was 100% and the “Population Pyknosed Nuclei (%)” value [2] was 71.26% and 90.97%. The “Population Tubulin-Different-Phenotype (%)” value [2] was 5.48% and 14.29%, the “Total Cell Count” value [2] was 261 and 144 and the “Population Apoptotic (%)” value [3] was 31.73% and 15.24%. For the same compound, the “Population Fragmented Nuclei (%)” value [3] was 2.16% and 2.84%, the “Population Hoechst High Intensity Objects (%)” value [3] was 0.27% and 0% and the “Population Membrane Permeable-Phenotype (%)” value [3] was 1.16% and 6.25%. The “Population Mitochondria Different-Phenotype (%)” value [3] was 23.17% and 18.75%, the “Population Mitotic Cells (%)” value [3] was 68.27% and 84.76% and the “Population Normal (%)” value [3] was 99.73% and 100%. The “Population Pyknosed Nuclei (%)” value [3] was 28.03% and 74.47%, the “Population Tubulin-Different-Phenotype (%)” value [3] was 32.43% and 18.75% and the “Total Cell Count” value [3] was 372 and 141. For the same compound, the “Population Apoptotic (%)” value [4] was 46.45% and 34.13%, the “Population Fragmented Nuclei (%)” value [4] was 1.6% and 3.57% and the “Population Hoechst High Intensity Objects (%)” value [4] was 0%. For the same compound, the “Population Membrane Permeable-Phenotype (%)” value [4] was 0%, the “Population Mitochondria Different-Phenotype (%)” value [4] was 30.77% and 44.44% and the “Population Mitotic Cells (%)” value [4] was 53.55% and 65.87%. For the same compound, the “Population Normal (%)” value [4] was 100%, the “Population Pyknosed Nuclei (%)” value [4] was 62% and 90% and the “Total Cell Count” value [4] was 250 and 140. For the same compound, the “Population Apoptotic (%)” value [5] was 33.96% and 24.19%, the “Population Fragmented Nuclei (%)” value [5] was 5.74% and 0% and the “Population Healthy Nuclei (%)” value [5] was 80.42% and 45.61%. For the same compound, the “Population Hoechst High Intensity Objects (%)” value [5] was 0.78% and 0.87%, the “Population Membrane Permeable-Phenotype (%)” value [5] was 2.6% and 0% and the “Population Mitochondria Different-Phenotype (%)” value [5] was 61.36% and 40.38%. The “Population Mitotic Cells (%)” value [5] was 66.04% and 75.81%, the “Population Normal (%)” value [5] was 99.22% and 99.13% and the “Population Apoptotic (%)” value [6] was 66.43% and 44.74%. The “Population Fragmented Nuclei (%)” value [6] was 1.61% and 5.88%, the “Population Hoechst High Intensity Objects (%)” value [6] was 0% and the “Population Membrane Permeable-Phenotype (%)” value [6] was 0%. For the same compound, the “Population Mitochondria Different-Phenotype (%)” value [6] was 82.35% and 78.57%, the “Population Mitotic Cells (%)” value [6] was 33.57% and 55.26% and the “Population Normal (%)” value [6] was 100%. The “Population Pyknosed Nuclei (%)” value [6] was 57.43% and 83.82% and the “Total Cell Count” value [6] was 249 and 136.
